Assays:
[1] = Cytotoxicity against […]-differentiated human THP1 cells assessed as growth inhibition at 100 ug/ml measured after 48 hrs by MTT assay relative to control; assay type: toxicity, cell-based, THP-1; conditions: read-out: GI
In short: (§1)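 MTT assay with 48 h compound exposure. THP-1 macrophages made by 24 h PMA treatment. Each concentration tested in triplicate in one experiment. % cytotoxicity = (control−test)/(control−blank)×100, with control = cells + DMSO and blank = medium without cells. IC50 from % survival versus concentration plots.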

[2] = Selectivity index, ratio of GI50 for human A549 cells to MIC for Mycobacterium tuberculosis H37Ra ATCC 25177 at dormant stage; assay type: toxicity, cell-based; conditions: read-out: Selectivity Index
In short: (§2)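 SI is the cell-line GI50 divided by the dormant-stage mycobacterial MIC. […] THP-1 macrophages were PMA-differentiated for 24 h.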

[3] = system: Mycobacterium tuberculosis; assay: Growth inhibition of Mycobacterium tuberculosis H37Ra ATCC 25177 at active stage at 0.78 ug/ml measured after 8 days by XTT dye based two fold dilution method relative to control; assay type: functional; conditions: H37Ra ATCC 25177, 192 h, read-out: GI
In short: (§3)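 MTB H37Ra was grown in Dubos medium, then exposed in Mycobacterium pheli minimal medium (pH 6.6) to compounds dissolved in DMSO. The assay ended on day 8 (active) or day 12 (dormant). Viable cells were measured by XTT reduction menadione assay at 470 nm, blank-corrected, relative to vehicle control. Triplicates were expressed as mean ± SD. MIC came from dose-response curves.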

[4] = Cytotoxicity against human PANC1 cells assessed as growth inhibition at 100 ug/ml measured after 48 hrs by MTT assay relative to control; assay type: toxicity, cell-based, PANC-1; conditions: read-out: GI
[5] = Selectivity index, ratio of GI50 for human HeLa cells to MIC for Mycobacterium tuberculosis H37Ra ATCC 25177 at dormant stage; assay type: toxicity, cell-based; conditions: read-out: Selectivity Index; in short: as §2
[6] = system: Mycobacterium tuberculosis; assay: Growth inhibition of Mycobacterium bovis BCG ATCC 35743 at dormant stage measured after 12 days by nitrate reductase dye based two fold dilution method; assay type: functional; conditions: BCG str. ATCC 35743, 288 h
In short: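 M. bovis BCG was grown in Dubos medium and assayed in Mycobacterium pheli minimal medium (pH 6.6), with compounds from DMSO stocks. Incubation lasted 8 days for active and 12 days for dormant cultures. Viability was read by nitrate reductase at 540 nm against cell-free blanks, with vehicle set as 100% growth. Primary screen was at 30, 10 and 3 µg/ml, in triplicate, mean ± SD. MIC was taken from dose-response curves.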

[7] = system: Mycobacterium tuberculosis; assay: Growth inhibition of Mycobacterium tuberculosis H37Ra ATCC 25177 at active stage at 25 ug/ml measured after 8 days by XTT dye based two fold dilution method relative to control; assay type: functional; conditions: H37Ra ATCC 25177, 192 h, read-out: GI; in short: as §3
[8] = Selectivity index, ratio of GI50 for human PANC1 cells to MIC for Mycobacterium tuberculosis H37Ra ATCC 25177 at dormant stage; assay type: toxicity, cell-based, PANC-1; conditions: read-out: Selectivity Index; in short: as §2
[9] = Cytotoxicity against human THP1 cells measured after 48 hrs by MTT assay; assay type: toxicity, cell-based, THP-1; in short: as §1
[10] = system: Mycobacterium tuberculosis; assay: Growth inhibition of Mycobacterium tuberculosis H37Ra ATCC 25177 at active stage at 12.5 ug/ml measured after 8 days by XTT dye based two fold dilution method relative to control; assay type: functional; conditions: H37Ra ATCC 25177, 192 h, read-out: GI
[11] = system: Staphylococcus aureus; assay: Growth inhibition of Staphylococcus aureus NCIM 2010 at 30 ug/ml measured after 12 hrs relative to control; assay type: functional; conditions: NCIM 2010, 12 h, read-out: GI
In short: (§4)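 Bacteria grown in LB at 37 °C and 180 rpm to OD 1. Compounds added to wells, then 0.1% inoculum of 1 OD culture (620 nm). Growth read as OD at 620 nm after 8 h for gram-negative and after 12 h for gram-positive strains.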

[12] = system: Mycobacterium tuberculosis; assay: Growth inhibition of Mycobacterium tuberculosis H37Ra ATCC 25177 at dormant stage at 0.78 ug/ml measured after 12 days by XTT dye based two fold dilution method relative to control; assay type: functional; conditions: H37Ra ATCC 25177, 288 h, read-out: GI; in short: as §3
[13] = system: Bacillus subtilis; assay: Growth inhibition of Bacillus subtilis NCIM 2079 at 30 ug/ml measured after 12 hrs relative to control; assay type: functional; conditions: NCIM 2079, 12 h, read-out: GI; in short: as §4
[14] = Cytotoxicity against human A549 cells assessed as growth inhibition at 100 ug/ml measured after 48 hrs by MTT assay relative to control; assay type: toxicity, cell-based; conditions: read-out: GI
[15] = system: Bacillus subtilis; assay: Growth inhibition of Bacillus subtilis NCIM 2079 at 10 ug/ml measured after 12 hrs relative to control; assay type: functional; conditions: NCIM 2079, 12 h, read-out: GI; in short: as §4
[16] = system: Escherichia coli; assay: Antibacterial activity against Escherichia coli NCIM 2688 measured after 8 hrs; assay type: functional; conditions: NCIM 2688, 8 h; in short: as §4
[17] = Cytotoxicity against primary HUVEC assessed as growth inhibition at 100 ug/ml measured after 48 hrs by MTT assay relative to control; assay type: toxicity, cell-based; conditions: human, read-out: GI
[18] = system: Staphylococcus aureus; assay: Growth inhibition of Staphylococcus aureus NCIM 2010 at 3 ug/ml measured after 12 hrs relative to control; assay type: functional; conditions: NCIM 2010, 12 h, read-out: GI; in short: as §4
[19] = system: Mycobacterium tuberculosis; assay: Growth inhibition of Mycobacterium tuberculosis H37Ra ATCC 25177 at active stage at 50 ug/ml measured after 8 days by XTT dye based two fold dilution method relative to control; assay type: functional; conditions: H37Ra ATCC 25177, 192 h, read-out: GI; in short: as §3
[20] = Cytotoxicity against […]-differentiated human THP1 cells measured after 48 hrs by MTT assay; assay type: toxicity, cell-based, THP-1; in short: as §1
[21] = Cytotoxicity against human A549 cells measured after 48 hrs by MTT assay; assay type: toxicity, cell-based
[22] = system: Mycobacterium tuberculosis; assay: Growth inhibition of Mycobacterium tuberculosis H37Ra ATCC 25177 at dormant stage at 3.13 ug/ml measured after 12 days by XTT dye based two fold dilution method relative to control; assay type: functional; conditions: H37Ra ATCC 25177, 288 h, read-out: GI; in short: as §3
[23] = Cytotoxicity against human HeLa cells measured after 48 hrs by MTT assay; assay type: toxicity, cell-based

Question: Which results are given for `Cc1cccc2cc(/C=C3\SC(=S)N(CC(=O)O)C3=O)c(Cl)nc12`?
Answer: inhibition at 48 h, 100 ug/ml [1]: 25%; selectivity ratio [2]: 5; inhibition of growth at 0.78 µg/mL [3]: -16%; inhibition at 48 h, 100 ug/ml [4]: 5.9%; selectivity ratio [5]: 5; IC50 [6]: > 30 µg/mL; IC90 [6]: > 30 µg/mL; inhibition of growth at 25 µg/mL [7]: 93.4%; selectivity ratio [8]: 5; GI50 at 48 h [9]: > 100 µg/mL; inhibition of growth at 12.5 µg/mL [10]: 22%; inhibition of growth at 30 µg/mL [11]: 15.5%; inhibition of growth at 0.78 µg/mL [12]: -43.4%; inhibition of growth at 30 µg/mL [13]: -24.5%; inhibition at 48 h, 100 ug/ml [14]: 15.6%; inhibition of growth at 10 µg/mL [15]: -19.6%; MIC [16]: > 30 µg/mL; inhibition at 48 h, 100 ug/ml [17]: 34%; inhibition of growth at 3 µg/mL [18]: -24.6%; inhibition of growth at 50 µg/mL [19]: 107%; GI50 at 48 h [20]: > 100 µg/mL; GI50 at 48 h [21]: > 100 µg/mL; inhibition of growth at 3.13 µg/mL [22]: 11.5%; GI50 at 48 h [23]: > 100 µg/mL

Reference: ChEMBL document CHEMBL3877264, “Quinolidene-rhodanine conjugates: Facile synthesis and biological evaluation” (Eur J Med Chem, 2017)
